# Laboratory results taken from publication PMC4300256 (Aquatic toxicology (Amsterdam, Netherlands), 2014).
# Read-outs that look alike come from different tables or passages of the source.
# Experiments:
# [1] = molecular target: T1, RyR1 (Fundulus heteroclitus, UniProt A0A3Q2R0L4); test: Ca^2+ induced [^3H]Ry binding; type: biochemical; conditions: NBH and SC killifish; 10 nM [^3H]Ry
# In short: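 Skeletal muscle microsomes (≥4 fish pooled per population), 100 µg ml−1, with 10 nM [3H]Ry in 250 KCl/15 NaCl/20 HEPES mM buffer (pH 7.1), 25°C, 16 h. Free Ca2+ 0.25–10,000 µM set with CaCl2/EGTA. Nonspecific binding: 1000-fold unlabeled ryanodine plus 200 µM EGTA. GF/B filtration, scintillation counting. Bell-shaped curve fit. 2–4 biological replicates, each run in triplicate or quadruplicate.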
# [2] = molecular target: T1, RyR1; type: binding; conditions: two-site model, estimate ± SE
# [3] = molecular target: T1, RyR1; test: PCB 95 induced [^3H]Ry binding; type: biochemical; conditions: for maximum response achieved, [^3H]Ry binding: 8 nM [^3H]Ry, 50 µM CaCl2; for EC50: read-out: half-maximal effect concentration (EC50)
# In short: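 Pooled skeletal muscle microsomes, 40 µg ml−1, were incubated with 8 nM [3H]Ry and 50 µM CaCl2 in RyR buffer (pH 7.1) at 25°C for 16 h. Test compound 0.01–20 µM in 0.5% DMSO; solvent control was 0.5% DMSO. After filtration and scintillation counting, specific binding was taken as a percent of the DMSO control and fitted by sigmoidal dose-response. 2–4 biological replicates, each in triplicate or quadruplicate.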
# T1 sequence (A0A3Q2R0L4 1-4852): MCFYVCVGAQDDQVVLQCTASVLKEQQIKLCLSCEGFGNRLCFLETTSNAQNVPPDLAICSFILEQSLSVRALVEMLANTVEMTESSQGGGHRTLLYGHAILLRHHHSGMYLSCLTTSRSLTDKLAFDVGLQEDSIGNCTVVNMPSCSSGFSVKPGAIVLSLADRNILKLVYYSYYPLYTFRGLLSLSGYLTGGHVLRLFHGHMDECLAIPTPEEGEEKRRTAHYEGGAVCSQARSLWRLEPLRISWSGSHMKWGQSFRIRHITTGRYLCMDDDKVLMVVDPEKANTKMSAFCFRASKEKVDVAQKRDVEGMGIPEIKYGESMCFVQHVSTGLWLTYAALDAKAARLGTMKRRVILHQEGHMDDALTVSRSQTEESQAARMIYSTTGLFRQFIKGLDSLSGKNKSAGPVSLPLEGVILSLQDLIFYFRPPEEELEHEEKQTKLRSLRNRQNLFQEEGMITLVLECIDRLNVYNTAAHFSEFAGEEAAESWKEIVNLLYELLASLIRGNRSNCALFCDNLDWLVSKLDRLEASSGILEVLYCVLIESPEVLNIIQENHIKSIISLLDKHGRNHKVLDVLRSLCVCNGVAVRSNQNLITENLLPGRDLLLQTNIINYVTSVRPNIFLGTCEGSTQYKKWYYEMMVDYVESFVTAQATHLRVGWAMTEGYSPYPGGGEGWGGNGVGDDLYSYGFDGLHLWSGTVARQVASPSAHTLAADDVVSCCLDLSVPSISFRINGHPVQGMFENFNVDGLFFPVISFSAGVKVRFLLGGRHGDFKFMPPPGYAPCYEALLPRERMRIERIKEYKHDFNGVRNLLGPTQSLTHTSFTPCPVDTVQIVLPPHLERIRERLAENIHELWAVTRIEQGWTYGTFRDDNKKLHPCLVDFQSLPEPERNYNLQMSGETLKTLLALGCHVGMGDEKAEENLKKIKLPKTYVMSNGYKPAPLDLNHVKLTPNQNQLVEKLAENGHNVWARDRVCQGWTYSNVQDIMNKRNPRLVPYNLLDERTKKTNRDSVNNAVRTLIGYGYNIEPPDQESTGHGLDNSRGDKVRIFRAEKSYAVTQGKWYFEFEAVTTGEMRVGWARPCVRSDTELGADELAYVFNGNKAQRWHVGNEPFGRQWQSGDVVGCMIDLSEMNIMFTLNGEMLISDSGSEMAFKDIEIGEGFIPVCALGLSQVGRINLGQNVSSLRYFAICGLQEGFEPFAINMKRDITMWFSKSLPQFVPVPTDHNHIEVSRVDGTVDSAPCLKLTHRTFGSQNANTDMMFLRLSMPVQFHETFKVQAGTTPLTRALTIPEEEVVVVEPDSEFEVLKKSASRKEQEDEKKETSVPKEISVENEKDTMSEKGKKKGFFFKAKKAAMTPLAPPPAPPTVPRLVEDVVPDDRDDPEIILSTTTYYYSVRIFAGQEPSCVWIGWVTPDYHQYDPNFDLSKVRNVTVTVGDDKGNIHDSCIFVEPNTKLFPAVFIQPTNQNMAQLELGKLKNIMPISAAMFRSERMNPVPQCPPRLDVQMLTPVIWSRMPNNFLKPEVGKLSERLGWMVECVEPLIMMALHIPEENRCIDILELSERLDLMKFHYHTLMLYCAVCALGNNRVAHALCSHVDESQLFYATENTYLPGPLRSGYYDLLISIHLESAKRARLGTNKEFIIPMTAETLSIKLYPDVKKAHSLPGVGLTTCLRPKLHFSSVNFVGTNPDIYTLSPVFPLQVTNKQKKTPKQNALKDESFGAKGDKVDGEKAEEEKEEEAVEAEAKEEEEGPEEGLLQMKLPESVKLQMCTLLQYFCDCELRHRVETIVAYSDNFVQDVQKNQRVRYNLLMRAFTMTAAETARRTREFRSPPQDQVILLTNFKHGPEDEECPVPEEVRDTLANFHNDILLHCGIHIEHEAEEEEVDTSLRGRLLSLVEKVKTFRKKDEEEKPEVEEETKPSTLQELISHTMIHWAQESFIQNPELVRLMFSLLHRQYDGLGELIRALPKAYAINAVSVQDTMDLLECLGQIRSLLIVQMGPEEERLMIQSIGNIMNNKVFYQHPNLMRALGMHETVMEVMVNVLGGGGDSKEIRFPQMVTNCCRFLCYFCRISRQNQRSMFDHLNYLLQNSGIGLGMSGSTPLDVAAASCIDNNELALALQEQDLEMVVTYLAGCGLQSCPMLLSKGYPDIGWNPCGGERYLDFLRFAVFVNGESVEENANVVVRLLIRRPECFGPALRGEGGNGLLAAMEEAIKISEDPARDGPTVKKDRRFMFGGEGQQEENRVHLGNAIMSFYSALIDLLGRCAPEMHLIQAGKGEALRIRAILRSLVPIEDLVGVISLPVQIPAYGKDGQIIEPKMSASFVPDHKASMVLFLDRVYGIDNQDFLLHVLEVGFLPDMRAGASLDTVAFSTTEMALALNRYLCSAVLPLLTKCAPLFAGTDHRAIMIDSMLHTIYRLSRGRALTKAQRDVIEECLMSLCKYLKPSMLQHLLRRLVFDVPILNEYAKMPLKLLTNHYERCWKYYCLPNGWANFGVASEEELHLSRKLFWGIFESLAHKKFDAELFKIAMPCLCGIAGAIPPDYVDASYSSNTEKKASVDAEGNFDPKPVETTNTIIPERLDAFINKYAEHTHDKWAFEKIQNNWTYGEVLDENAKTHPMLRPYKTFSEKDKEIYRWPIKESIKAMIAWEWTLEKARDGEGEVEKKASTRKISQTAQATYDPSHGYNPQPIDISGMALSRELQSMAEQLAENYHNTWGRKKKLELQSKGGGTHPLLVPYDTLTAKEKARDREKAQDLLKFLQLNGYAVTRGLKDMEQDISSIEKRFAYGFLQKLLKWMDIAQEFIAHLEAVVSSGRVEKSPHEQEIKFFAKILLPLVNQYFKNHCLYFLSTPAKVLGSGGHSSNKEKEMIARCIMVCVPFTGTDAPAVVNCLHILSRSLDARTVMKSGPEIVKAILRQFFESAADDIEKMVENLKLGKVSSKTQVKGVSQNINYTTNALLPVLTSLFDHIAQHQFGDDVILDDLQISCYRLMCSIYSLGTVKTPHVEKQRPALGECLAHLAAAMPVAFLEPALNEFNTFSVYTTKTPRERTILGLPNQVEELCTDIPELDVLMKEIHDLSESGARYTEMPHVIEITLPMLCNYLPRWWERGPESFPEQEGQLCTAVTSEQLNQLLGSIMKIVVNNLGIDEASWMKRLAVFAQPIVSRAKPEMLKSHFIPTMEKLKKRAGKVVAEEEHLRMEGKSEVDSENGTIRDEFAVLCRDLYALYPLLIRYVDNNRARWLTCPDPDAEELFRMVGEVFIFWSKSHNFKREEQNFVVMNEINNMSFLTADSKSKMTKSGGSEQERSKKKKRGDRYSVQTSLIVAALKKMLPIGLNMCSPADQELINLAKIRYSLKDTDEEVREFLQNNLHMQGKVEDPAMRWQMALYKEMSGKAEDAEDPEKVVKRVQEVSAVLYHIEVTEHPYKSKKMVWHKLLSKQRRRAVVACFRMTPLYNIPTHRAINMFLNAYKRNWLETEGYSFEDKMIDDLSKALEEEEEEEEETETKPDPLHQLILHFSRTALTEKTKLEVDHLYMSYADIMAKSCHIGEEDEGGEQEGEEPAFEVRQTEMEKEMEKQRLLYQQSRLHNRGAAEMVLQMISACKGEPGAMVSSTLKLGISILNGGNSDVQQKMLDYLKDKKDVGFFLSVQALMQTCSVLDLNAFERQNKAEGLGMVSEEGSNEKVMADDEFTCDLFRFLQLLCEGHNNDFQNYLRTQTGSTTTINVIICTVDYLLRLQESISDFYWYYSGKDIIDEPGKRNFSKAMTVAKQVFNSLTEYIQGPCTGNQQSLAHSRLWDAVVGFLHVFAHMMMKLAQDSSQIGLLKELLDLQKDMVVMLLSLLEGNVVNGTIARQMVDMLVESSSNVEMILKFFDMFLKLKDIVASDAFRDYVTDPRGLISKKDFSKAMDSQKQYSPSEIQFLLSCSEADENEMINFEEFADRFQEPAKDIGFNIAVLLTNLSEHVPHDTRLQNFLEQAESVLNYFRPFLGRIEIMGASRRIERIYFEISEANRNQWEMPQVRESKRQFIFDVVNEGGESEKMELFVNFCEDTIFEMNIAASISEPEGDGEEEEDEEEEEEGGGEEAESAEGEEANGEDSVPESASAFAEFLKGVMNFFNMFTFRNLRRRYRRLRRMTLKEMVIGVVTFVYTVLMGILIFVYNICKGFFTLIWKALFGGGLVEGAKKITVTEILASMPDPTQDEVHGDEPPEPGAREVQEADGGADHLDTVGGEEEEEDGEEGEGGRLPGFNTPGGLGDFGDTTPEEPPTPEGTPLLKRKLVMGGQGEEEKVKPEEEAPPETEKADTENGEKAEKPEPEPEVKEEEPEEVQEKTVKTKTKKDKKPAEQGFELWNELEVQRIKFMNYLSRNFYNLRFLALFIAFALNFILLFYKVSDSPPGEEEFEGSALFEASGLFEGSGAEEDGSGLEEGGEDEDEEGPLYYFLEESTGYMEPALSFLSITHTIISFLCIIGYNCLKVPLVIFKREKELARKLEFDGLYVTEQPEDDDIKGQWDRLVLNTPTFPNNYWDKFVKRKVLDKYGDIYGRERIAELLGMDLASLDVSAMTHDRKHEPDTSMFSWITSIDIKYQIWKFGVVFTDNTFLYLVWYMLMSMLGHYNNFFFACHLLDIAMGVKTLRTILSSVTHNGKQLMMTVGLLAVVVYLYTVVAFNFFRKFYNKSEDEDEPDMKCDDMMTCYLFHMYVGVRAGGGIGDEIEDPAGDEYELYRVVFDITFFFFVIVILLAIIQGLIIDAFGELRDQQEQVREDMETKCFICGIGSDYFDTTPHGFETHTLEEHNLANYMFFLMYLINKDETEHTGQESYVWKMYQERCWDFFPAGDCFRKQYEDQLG
smiles,measurement,setting,value
[Ca+2] [Ca^2+],Ca^2+ levels leading to receptor activation,[1],below 250 µM
same,Ca^2+ levels leading to receptor inactivation,[1],above 500 µM
"CC(C)[C@@]1(O)[C@@H](OC(=O)c2ccc[nH]2)[C@@]2(O)[C@@]3(C)C[C@]4(O)O[C@@]5([C@H](O)[C@@H](C)CC[C@]35O)[C@@]2(O)[C@@]14C [[^3H]Ry, ryanodine]",High Affinity Bmax,[2]; NBH killifish skeletal muscle,1.63 ± 0.32 pmol/mg
same,Low Affinity Bmax,[2]; NBH killifish skeletal muscle,6.69 ± 0.92 pmol/mg
same,High Affinity Bmax,[2]; SC killifish skeletal muscle,1.47 ± 0.31 pmol/mg
same,Low Affinity Bmax,"[2]; SC killifish skeletal muscle, 95% CI 0.81 to 5.05",2.93 ± 1.07 pmol/mg
Clc1ccc(Cl)c(-c2c(Cl)ccc(Cl)c2Cl)c1 [PCB 95],EC10,[3]; NBH killifish skeletal muscle,9.23 nM
same,"maximum response achieved, [^3H]Ry binding",[3]; NBH killifish skeletal muscle,301 % of the DMSO control
same,EC10,[3]; SC killifish skeletal muscle,4.11 nM
same,"maximum response achieved, [^3H]Ry binding",[3]; SC killifish skeletal muscle,248 % of the DMSO control
same,EC50,"[3]; NBH killifish skeletal muscle, 95% CI 77.7–119.1",96.2 nM
same,EC50,"[3]; SC killifish skeletal muscle, 95% CI 36.6–84.6",55.6 nM
